The values below come from ChEMBL document CHEMBL3867450, “Synthesis of Natural Acylphloroglucinol-Based Antifungal Compounds against Cryptococcus Species” (J Nat Prod, 2016).

A short description of data set [1]: Antifungal activity against Cryptococcus neoformans ATCC 90113 assessed as growth inhibition at 20 ug/ml measured after 72 hrs by CLSI method. Type of data set: functional. A digest of the protocol: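 Primary screen against C. neoformans ATCC 90113 by a modified CLSI method at 20 μg/mL. Growth inhibition above 50% at this concentration was scored as active and taken to further testing.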

In another data set the test system is Cryptococcus neoformans. Kind of data set: Antifungal activity against Cryptococcus neoformans H99 assessed as growth inhibition measured after 72 hrs by CLSI method. It is filed as functional. To be noted: var grubii H99 . A digest of the protocol: (§1)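 Susceptibility testing by a modified CLSI (formerly NCCLS) method against C. neoformans ATCC 90113, C. neoformans H99 (from Duke University) or C. gattii ATCC 32609. The top test concentration was 20 μg/mL. MIC is the lowest concentration allowing no detectable growth. IC50 is the concentration giving 50% growth inhibition.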

Data set [2] in a line: Cytotoxicity against pig LLC-PK1 cells assessed as reduction in viable cells measured after 48 hrs by neutral red dye-based method. It is filed as toxicity, cell-based. To be noted: pig (Sus scrofa). The procedure, abridged:
(§2)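 Vero (African green monkey kidney […]) and LLC-PK1 (pig kidney epithelial) cells were scored for viability by neutral red uptake. The top test concentration was 50 μg/mL. IC50 is the concentration causing 50% growth inhibition of the mammalian cells.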

Data set [3] can be described thus: Selectivity index, ratio of IC50 for pig LLC-PK1 cells to MIC for Cryptococcus neoformans ATCC 90113. Type of data set: toxicity, cell-based. To be noted: read-out: Selectivity Index. A digest of the protocol: (§3)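 Selectivity index is the mammalian-cell IC50 (neutral red assay, Vero or LLC-PK1) divided by the MIC against C. neoformans ATCC 90113 (modified CLSI method).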

Data set [4] can be described thus: Cytotoxicity against African green monkey Vero cells assessed as reduction in viable cells measured after 48 hrs by neutral red dye-based method. It is filed as toxicity, cell-based. To be noted: African green monkey (Chlorocebus sabaeus). The procedure, abridged: as §2
The subject of data set [5] is Cryptococcus bacillisporus. As to the kind of experiment: Antifungal activity against Cryptococcus gattii ATCC 32609 assessed as growth inhibition measured after 72 hrs by CLSI method. It is filed as functional. To be noted: ATCC 32609, 72 h. The procedure, abridged:
as §1

Data set [6] is described as follows: Selectivity index, ratio of IC50 for African green monkey Vero cells to MIC for Cryptococcus neoformans ATCC 90113. It is filed as toxicity, cell-based. To be noted: read-out: Selectivity Index. A digest of the protocol: as §3
Data set [7] in a line: Antifungal activity against Cryptococcus neoformans ATCC 90113 assessed as growth inhibition measured after 72 hrs by CLSI method. Type of data set: functional. The procedure, abridged:
as §1

In brackets after ≈: the same amount, converted by molar mass. Where only a bound is given, the exact number is not on record here.

Regarding `CC(C)C(=O)c1c(O)cc(OCc2ccc(C(C)C)cc2)cc1O`, in data set [1], the growth inhibition (GI) is less than 50%.

As to `CC(C)C(=O)c1c(O)cc(O)c(Cc2c(F)cccc2Cl)c1O`, the minimal inhibitory concentration (MIC) was 6.7 µg/mL (≈ 19.8 µM) in the data set with Cryptococcus neoformans, 4.2 µg/mL (≈ 12.4 µM) in data set [5] and 1.7 µg/mL (≈ 5.02 µM) in data set [7]. Besides, the IC50 at 48 h is 26.3 µg/mL (≈ 77.6 µM) in data set [2] and 28 µg/mL (≈ 82.7 µM) in data set [4]. In data set [1], the growth inhibition (GI) is greater than 50%. The selectivity ratio in data set [3] was 15.5; in data set [6] it was 16.5.

Regarding `CC(C)C(=O)c1c(O)cc(O)c(C(=O)c2ccc(F)cc2)c1O`, the results for the MIC (in the data set on Cryptococcus neoformans; in data set [5]; in data set [7]) were 11.7 µg/mL (≈ 36.8 µM), 6.7 µg/mL (≈ 21 µM) and 8.3 µg/mL (≈ 26.1 µM), respectively. Further, the half-inhibitory concentration (IC50) at 48 h in data set [2] is 27.5 µg/mL (≈ 86.4 µM); in data set [4], 13.5 µg/mL (≈ 42.4 µM). Further, the growth inhibition (GI) in data set [1] is greater than 50%. In addition, the selectivity ratio in data set [3] is 3.3; in data set [6], 1.6.

Turning to `CCOC(=O)COc1cc(O)c(C(=O)C(C)C)c(OCC(=O)OCC)c1`, in data set [1], the growth inhibition (GI) was less than 50%.

Turning to `CC(C)=CCC/C(C)=C/Cc1c(O)cc(O)c(C(=O)C(C)C)c1O`, the MIC worked out at 1.7 µg/mL (≈ 5.11 µM) with Cryptococcus neoformans, 1 µg/mL (≈ 3.01 µM) in data set [5] and 1.7 µg/mL (≈ 5.11 µM) in data set [7]. Further, the 50% inhibitory concentration (IC50) at 48 h in data set [2] came out at 24.5 µg/mL (≈ 73.7 µM); in data set [4], 22.5 µg/mL (≈ 67.7 µM). Moreover, in data set [1], the growth inhibition (GI) was greater than 50%. Moreover, the selectivity ratio in data set [3] turned out to be 14.4; in data set [6] it was 13.2.

For the compound `CC(C)(C)C(=O)c1c(O)cc(O)cc1O`, the growth inhibition (GI) in data set [1] is less than 50%.

As for `CCCC(=O)c1c(O)cc(O)c(CC=C(C)C)c1O`, the MIC in the data set on Cryptococcus neoformans worked out at 8.3 µg/mL (≈ 31.4 µM); in data set [5] it was 5 µg/mL (≈ 18.9 µM); in data set [7], 3.3 µg/mL (≈ 12.5 µM). Besides, the concentration for half-maximal inhibition (IC50) at 48 h in data set [2] is 28 µg/mL (≈ 106 µM); in data set [4] it was 16.3 µg/mL (≈ 61.7 µM). Besides, the growth inhibition (GI) in data set [1] was greater than 50%. For the same compound, the selectivity ratio is 8.5 in data set [3] and 4.9 in data set [6].

Regarding `CC(C)C(=O)c1c(O)cc(O)c(C(=O)c2ccccc2)c1O`, the MIC with Cryptococcus neoformans stood at 10 µg/mL (≈ 33.3 µM); in data set [5] it was 8.3 µg/mL (≈ 27.6 µM); in data set [7], 10 µg/mL (≈ 33.3 µM). Moreover, the 50% inhibitory concentration (IC50) at 48 h in data set [2] was 42.5 µg/mL (≈ 142 µM); in data set [4], 23 µg/mL (≈ 76.6 µM). Also, the growth inhibition (GI) in data set [1] is greater than 50%. Further, the selectivity ratio in data set [3] was 4.3; in data set [6] it was 2.3.

For `OC(Cn1cncn1)(Cn1cncn1)c1ccc(F)cc1F` [FLUCONAZOLE], the minimal inhibitory concentration (MIC) with Cryptococcus neoformans worked out at 12.5 µg/mL (≈ 40.8 µM); in data set [5], 25 µg/mL (≈ 81.6 µM); in data set [7], 6.3 µg/mL (≈ 20.6 µM).

As for `CC(C)C(=O)c1c(O)cc(O)cc1OCC(=O)NC(C)(C)C`, in data set [1], the growth inhibition (GI) is less than 50%.

Regarding `CC(C)C(=O)c1c(O)cc(O)cc1O`, in data set [1], the growth inhibition (GI) is less than 50%.

Consider `CC(C)=CCc1c(O)cc(O)c(C(=O)C(C)(C)C)c1O`, for which the growth inhibition (GI) in data set [1] was less than 50%.

For `CCOC(=O)COc1cc(O)cc(O)c1C(=O)C(C)C`, in data set [1], the growth inhibition (GI) is less than 50%.

For the compound `CCCC(=O)c1c(O)cc(O)cc1O`, the growth inhibition (GI) in data set [1] was less than 50%.

For the compound `C[C@@H]1[C@H](O)[C@@H](C)/C=C/C=C/C=C/C=C/C=C/C=C/C=C/[C@H](O[C@@H]2O[C@H](C)[C@@H](O)[C@H](N)[C@@H]2O)C[C@@H]2O[C@](O)(C[C@@H](O)C[C@@H](O)[C@H](O)CC[C@@H](O)C[C@@H](O)CC(=O)O[C@H]1C)C[C@H](O)[C@H]2C(=O)O` [AMPHOTERICIN B], the minimal inhibitory concentration (MIC) in the data set on Cryptococcus neoformans was found to be 0.3 µg/mL (≈ 0.325 µM); in data set [5], 0.3 µg/mL (≈ 0.325 µM); in data set [7], 0.4 µg/mL (≈ 0.433 µM).

With `CC(C)C(=O)c1c(O)cc(OCc2c(F)cccc2Cl)cc1O`, the growth inhibition (GI) in data set [1] is less than 50%.

Consider `COc1cccc2c1C(=O)c1c(O)c3c(c(O)c1C2=O)C[C@@](O)(C(=O)CO)C[C@@H]3O[C@H]1C[C@H](N)[C@H](O)[C@H](C)O1` [DOXORUBICIN], for which the figures for the IC50 at 48 h in data set [2] and in data set [4] were 1.3 µg/mL (≈ 2.39 µM) and greater than 10 µg/mL, respectively.

Regarding `CCOC(=O)COc1cc(O)c(C(=O)C(C)C)c(O)c1`, the growth inhibition (GI) in data set [1] is less than 50%.

Consider `CC(C)C(=O)c1c(O)cc(OCC(=O)NC(C)(C)C)cc1O`, for which the growth inhibition (GI) in data set [1] was less than 50%.

Broadly, the MIC is the lowest concentration found to suppress growth. One may read the IC50 as the concentration that gives 50% inhibition.
